Measurements from ChEMBL document CHEMBL1156223, “Hydroxy cycloalkyl fused pyridone carboxylic acid M(1) positive allosteric modulators” (Bioorg Med Chem Lett, 2010).
Activity calls are given as the source filed them. The calls are words filed in the database; no cut-off is given here.

Columns and labels:
[1] = target: T1, Muscarinic acetylcholine receptor M1 (Homo sapiens) (UniProt P11229); assay: Agonist activity at human muscarinic M1 receptor expressed in CHO cells assessed as inflection point for increase of EC20 of acetylcholine-induced calcium mobilization by FLIPR assay; format: functional, cell-based
T1 sequence (whole entry): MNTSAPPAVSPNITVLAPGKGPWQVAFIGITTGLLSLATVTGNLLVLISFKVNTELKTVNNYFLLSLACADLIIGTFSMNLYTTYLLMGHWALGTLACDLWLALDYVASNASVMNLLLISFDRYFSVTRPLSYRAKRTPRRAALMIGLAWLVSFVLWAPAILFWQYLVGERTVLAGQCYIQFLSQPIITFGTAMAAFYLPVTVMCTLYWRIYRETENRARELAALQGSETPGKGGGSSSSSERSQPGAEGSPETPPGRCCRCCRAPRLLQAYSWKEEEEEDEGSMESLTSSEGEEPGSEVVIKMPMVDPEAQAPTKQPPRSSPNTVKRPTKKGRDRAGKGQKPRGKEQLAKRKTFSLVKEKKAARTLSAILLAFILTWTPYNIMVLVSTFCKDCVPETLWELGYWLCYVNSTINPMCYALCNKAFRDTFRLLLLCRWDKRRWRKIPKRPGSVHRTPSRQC
Method in brief: (§1)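 Potency given as inflection point (IP); percent max is the response to compound plus EC20 acetylcholine relative to the maximal acetylcholine effect. Values averaged from at least two experiments; interassay variability ±30% for IP.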

[2] = target: T1, Muscarinic acetylcholine receptor M1 (Homo sapiens); assay: Agonist activity at human muscarinic M1 receptor expressed in CHO cells assessed as increase in EC20 of concentration acetylcholine-induced calcium mobilization by FLIPR assay relative to acetylcholine; format: functional, cell-based; method in brief: as §1
[3] = Apparent permeability of the compound; details: not told
[4] = Ratio of drug levell in brain to plasma in Sprague-Dawley rat at 10 mg/kg, po
Plasma = assay: Drug levell in Sprague-Dawley rat plasma at 10 mg/kg, po; details: read-out: Cp, in vivo
Brain = assay: Drug level in Sprague-Dawley rat brain at 10 mg/kg, po; details: read-out: Drug uptake, in vivo
Cerebrospinal fluid = assay: Drug level in Sprague-Dawley rat CSF at 10 mg/kg, po; details: read-out: Drug uptake, in vivo
Mus musculus = assay: Inhibition of scopolamine-induced memory impairment in ip dosed mouse relative to control; format: functional, organism-based
Method in brief: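 Mouse contextual fear conditioning (episodic memory model): scopolamine given before exposure to a novel environment to block the new association. Test compound dosed ip at three doses; reversal judged against scopolamine-alone mice. Plasma levels sampled at the 3 mpk dose.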

Compound | Activity [1] | Activity [2] | further results
O=C(O)c1cn(Cc2ccc(-n3cccn3)cc2)c2c(c1=O)C(O)CCC2 (stereo not drawn) | 1370 nM | – | –
COC1CCCc2c1c(=O)c(C(=O)O)cn2Cc1ccc(-c2ccccc2)cc1 (stereo not drawn) | 1100 nM | 90% | –
Nc1ccc(-c2ccc(Cn3cc(C(=O)O)c(=O)c4c3CCCC4O)cc2)cn1 (stereo not drawn) | 2420 nM | – | –
O=C(O)c1cn(Cc2ccc(-c3ccccc3)cc2)c2c(c1=O)CCCC2 | 751 nM | 91% | –
O=C(O)c1cn(Cc2ccc(-c3ccc(Cl)cc3)cc2)c2c(c1=O)C(O)CCC2 (stereo not drawn) | 340 nM | – | –
O=C(O)c1cn(Cc2ccc(-c3ccccc3)cc2)c2c(c1=O)CCC2 | 810 nM | 99% | –
COc1ccc(-c2ccc(Cn3cc(C(=O)O)c(=O)c4c3CCCC4O)cc2)cc1 (stereo not drawn) | 1390 nM | – | –
COc1cccc(-c2ccc(Cn3cc(C(=O)O)c(=O)c4c3CCCC4O)cc2)c1 (stereo not drawn) | 410 nM | – | –
O=C(O)c1cn(Cc2ccc(-c3ccc(F)nc3)cc2)c2c(c1=O)C(O)CCC2 (stereo not drawn) | 14800 nM | – | –
O=C(O)c1cn(Cc2ccc(-c3ccc(F)cc3)cn2)c2c(c1=O)C(O)CCC2 (stereo not drawn) | 1100 nM | – | –
COc1ccc(-c2ccc(Cn3cc(C(=O)O)c(=O)c4c3CCCC4O)cc2)cn1 (stereo not drawn) | 320 nM | – | –
Nc1cccc(-c2ccc(Cn3cc(C(=O)O)c(=O)c4c3CCCC4O)nc2)c1 (stereo not drawn) | 420 nM | – | –
O=C(O)c1cn(Cc2ccc(-n3ccnc3)cc2)c2c(c1=O)C(O)CCC2 (stereo not drawn) | 2500 nM | – | –
O=C(O)c1cn(Cc2ccc(-c3ccccc3)cc2)c2c(c1=O)CCCC2O (stereo not drawn) | 8190 nM | 59% | –
O=C(O)c1cn(Cc2ccc(-c3ccsc3)cc2)c2c(c1=O)C(O)CCC2 (stereo not drawn) | 2640 nM | – | –
O=C(O)c1cn(Cc2ccc(-c3ccccc3)cc2)c2ccccc2c1=O | 212 nM | 92% | –
O=C(O)c1cn(Cc2ccc(-c3ccccc3Cl)cc2)c2c(c1=O)C(O)CCC2 (stereo not drawn) | 1400 nM | – | –
O=C(O)c1cn(Cc2ccc(-c3ccccc3)cc2)c2c(c1=O)CCCC2=O | 4890 nM | 70% | –
O=C(O)c1cn(Cc2ccc(-c3cccc(Cl)c3)cc2)c2c(c1=O)C(O)CCC2 (stereo not drawn) | 340 nM | – | –
Cn1cc(-c2ccc(Cn3cc(C(=O)O)c(=O)c4c3CCCC4O)cc2)cn1 (stereo not drawn) | 908 nM | – | Papp [3]: 19 ×10⁻⁶ cm/s; Kp [4]: 0.01; concentration (Plasma): 26700 nM; concentration (Brain): 368 nM; concentration (Cerebrospinal fluid): 110 nM
O=C(O)c1cn(Cc2ccc(-c3ccccc3)cc2)c2c(c1=O)C(=O)CCC2 | 800 nM | 94% | –
COc1ccccc1-c1ccc(Cn2cc(C(=O)O)c(=O)c3c2CCCC3O)cc1 (stereo not drawn) | 3100 nM | – | –
O=C(O)c1cn(Cc2ccc(-c3ccccc3)cc2)c2c(c1=O)C(O)CCC2 (stereo not drawn) | – | 99% | inhibition (Mus musculus): Active
CN(C)c1ccc(-c2ccc(Cn3cc(C(=O)O)c(=O)c4c3CCCC4O)cc2)cn1 (stereo not drawn) | 1100 nM | – | –
O=C(O)c1cn(Cc2ccc(-c3ccoc3)cc2)c2c(c1=O)C(O)CCC2 (stereo not drawn) | 750 nM | – | –
